Screening results (PubChem)
HNF4A DNA FP = change in binding of human HNF4A to DNA, primary screen, biochemical, fluorescence polarization, FITC-DNA. actives 0.3% (n = 360,000). 1 h. activity change, % at 10 µM. Hepatocyte nuclear factor 4-alpha (Homo sapiens), P41235; in the data active = activity change above about 30%, passing the limit was not always enough
SENP1 FRET inh = human SENP1 catalytic domain inhibitors, primary screen, biochemical, FRET, uHTS; Sentrin-specific protease 1 (Homo sapiens), Q9P0U3; recombinant SENP1 catalytic domain, CyPet-SUMO1-YPet FRET cleavage; inhibition, % at 10 µM; actives 0.21% (n = 360,000); AID 624204, 2012;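 active = inhibition at least 30% at 10 µM, raw YFP signal under a set limit, fluorescence ratio 0.5 to 1.5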;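 also: 0% = enzyme with DMSO and 100% = no enzyme wells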
Target sequence (Q9P0U3 419-644 limits assumed): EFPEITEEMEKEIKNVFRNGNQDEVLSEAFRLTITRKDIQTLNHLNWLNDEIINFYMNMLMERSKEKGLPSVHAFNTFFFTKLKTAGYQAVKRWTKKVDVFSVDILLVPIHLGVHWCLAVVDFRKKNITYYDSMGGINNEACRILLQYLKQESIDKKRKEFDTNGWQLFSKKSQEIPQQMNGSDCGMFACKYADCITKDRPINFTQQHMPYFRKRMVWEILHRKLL
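material = recombinant human SENP1 catalytic domain, His6-tagged | quantity = 20 pM enzyme | reagent = 25 nM SUMO1 FRET substrate | compound dosing = 10 µM single point, 0.5% DMSO | timing = 50 min enzyme reaction, room temperature, light-protected | detection = FRET, CFP and YFP emission | control set = no-enzyme low, enzyme-DMSO high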
Rpn11 inh = Rpn11 (PSMD14) deubiquitinase inhibitors, primary screen, biochemical, fluorescence polarization, uHTS; calls only at 20 µM; human 26S proteasome, Ub4-pepOG fluorescence polarization; 20S core pre-blocked with epoxomicin; AID 588493, 2011; actives 0.59% (n = 360,000); 26S proteasome non-ATPase regulatory subunit 14 (Homo sapiens), O00487;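 active = inhibition at 20 µM, scaled to each plate's controls, above about 33%, limit read from the data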
TPT1 inh = Candida albicans TPT1 enzyme inhibitors, primary screen, biochemical, fluorescence polarization | tRNA 2'-phosphotransferase TPT1 (Candida albicans SC5314) | recombinant caTPT1, FP RNA substrate dephosphorylation | inhibition, % at 5 µM | actives 0.81% (n = 300,000) | AID 1962, 2009;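 active = inhibition above the mean of all tested compounds plus 3 SD, set per screening campaign, cut at about 24% in these data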;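 also: plate controls were DMSO alone for no effect and ferristatin control at 100 nM for full effect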
CSN inh = inhibitors of CSN-mediated cullin deneddylation, primary screen, biochemical, fluorescence polarization, uHTS | inhibition, % at 12.5 µM | actives 0.38% (n = 360,000) | Purified CSN, SCF-Nedd8-OG deneddylation;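 active = pattern-corrected inhibition above about 35%, with an unprinted fluorescence ratio check between 0.5 and 1.5, limit read from the data, passing the limit was not always enough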;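 also: 0% = enzyme with substrate and 100% = substrate without enzyme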
Target sequence (Q92905 whole entry, looked up, one chain of several): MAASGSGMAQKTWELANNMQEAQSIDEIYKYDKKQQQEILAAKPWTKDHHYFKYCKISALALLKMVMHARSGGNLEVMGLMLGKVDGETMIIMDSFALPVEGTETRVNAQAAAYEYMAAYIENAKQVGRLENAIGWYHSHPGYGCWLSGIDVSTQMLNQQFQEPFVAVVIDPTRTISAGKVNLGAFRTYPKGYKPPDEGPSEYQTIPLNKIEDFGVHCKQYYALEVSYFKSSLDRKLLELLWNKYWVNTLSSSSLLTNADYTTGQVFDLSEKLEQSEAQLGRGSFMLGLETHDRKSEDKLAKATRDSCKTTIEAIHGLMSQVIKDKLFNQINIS
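test system = HEK293T-derived human Csn5 enzyme | amount = 0.24 nM Csn5 enzyme, final concentration | medium = Tris/NaCl/DTT buffer, pH 7.5 | schedule = 90 min reaction at room temperature | signal = FP | evaluation = inhibition of Csn5 cleavage, % | compound dosing = single dose of 12.5 µM compound with 0.25% DMSO | probe or stimulus = 10 nM SCFSkp2-Nedd8OG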
UBC9 SUMO inh = inhibitors of in vitro SUMOylation cascade, primary screen, biochemical, HTRF, uHTS; HTRF SUMOylation assay, SAE1/SAE2 + UBC9; actives 0.36% (n = 290,000); AID 2006, 2009; inhibition, % at 35 µM; in the data active = inhibition above about 50%, passing the limit was not always enough; inconclusive = no clear call, values can overlap the other calls
* = called active by the depositor; i = inactive; ? = inconclusive; nt = no result given; + = active, no number. In the library only some 1.8% were active in any assay of this set; here they are far more common.

SMILES	HNF4A DNA FP	SENP1 FRET inh	Rpn11 inh	TPT1 inh	CSN inh	UBC9 SUMO inh
CCC(=O)OCCNc1cc(Sc2nccn2C)c2nonc2c1[N+](=O)[O-]	0.1	-22.7	i	4.4	6.7	53.4
N=c1c2cn[nH]c2nc(SCC(=O)c2ccc(Br)cc2)n1-c1ccc(Br)cc1	-1.4	-0.8	i	0.9	3.1	54.2*
CCCCCC[n+]1ccccc1/C=C/c1ccc(N(C)C)cc1	120.7*	31.0	nt	nt	99.8	nt
O=C1CSC(=S)N1N=Cc1c(O)ccc2ccccc12	93.1*	-30.3	nt	nt	27.6	nt
COc1ccc([C@H]2CN(c3ccc(OC)cc3)C(=O)[C@@H]2CC(=O)Nc2ccc(Br)cc2)cc1	3.1	0.7	i	nt	3.8	nt
Cc1cc2cc(C(c3nnnn3C(C)(C)C)N(Cc3ccco3)CC3CCCO3)c(=O)[nH]c2cc1C (stereo not given)	42.7*	-12.6	i	2.2	6.6	20.3
Cc1nn(-c2ccccc2)c(Cl)c1/C=N/Nc1nc2ccccc2[nH]1	67.9*	-0.4	i	1.4	3.5	-11.4
O=C(O)c1ccc(CNC(=O)c2ccc(C(F)(F)F)cc2)cc1	-0.7	0.6	i	-9.2	-2.4	7.7
COc1cc(C2Nc3cccc4cccc(c34)N2)ccc1OC(C)=O	0.8	3.4	i	1.2	3.2	63.7*
CCn1c2ccccc2c2cc(NC(=O)N3CCOCC3)ccc21	6.4	32.3*	i	6.3	6.0	-2.8
O=[N+]([O-])c1ccc(COc2ccccc2/C=N/O)cc1	-1.7	1.5	i	0.8	-7.2	-8.2
Nc1nc(SCC(=O)c2cccs2)n[nH]1	38.7*	0.3	i	0.2	7.9	12.3
Cc1ccc(-n2nc(-c3ccc(OC(F)(F)F)cc3)cc2N)cc1C	10.0	1.4	i	-0.5	6.8	-0.9
COC(=O)C1=C(NC(=O)c2ccc(Br)cc2)CCS1	1.4	-6.2	i	2.6	0.6	5.5
COc1ccccc1/C=C1/SC(=O)N(CCC(=O)Nc2ccc(S(=O)(=O)Nc3nccs3)cc2)C1=O	1.5	-0.2	i	-4.5	0.9	59.3*
COc1cc2c(c(OC)c1O)C(=O)CO2	-1.7	-2.1	i	1.3	-0.2	20.3
CCOc1ccc(S(=O)(=O)N2CCC(C(=O)NCC3CCCO3)CC2)cc1C (stereo not given)	2.2	1.1	i	-1.9	2.4	20.0
CCc1nc2ccccc2n1Cc1ccc(OC)c(OC)c1	1.3	0.8	i	-6.5	-2.5	-20.4
Cc1oc(-c2ccc(Cl)cc2)cc1-c1nn2c(-c3ccoc3C)nnc2s1	-27.2	-4.7	i	19.2	35.5*	60.3*
CCN(CC)c1ccc(C=Nc2ccccc2)c(O)c1	10.4	-12.5	i	14.0	0.9	10.5
Cc1ccc(OCCC(=O)OCC(=O)NNC(=O)c2ccccc2)cc1	-0.7	0.7	i	-4.2	-2.5	nt
Cc1ccc(Cc2c(-c3ccc(F)cc3)nc3c(C)cc(Br)cn23)cc1	3.6	40.5*	i	nt	0.5	nt
N=c1n(CC(=O)c2ccc(Br)s2)c2ccccc2n1Cc1ccccc1	2.9	-159.0	i	-4.5	4.2	3.8
CCOC(=O)C1=C(C)N=c2sc(=Cc3ccc(OCC(=O)O)cc3)c(=O)n2C1c1ccc(SC)cc1 (stereo not given)	6.2	-29.6	+	nt	38.4*	nt
O=S(=O)(Cc1noc(-c2ccc(Cl)cc2)n1)Cc1ccco1	13.8	-11.4	i	1.1	38.0*	6.3
SMILES	HNF4A DNA FP	SENP1 FRET inh	Rpn11 inh	TPT1 inh	CSN inh	UBC9 SUMO inh
CN(C)/C=N/c1nc2nccc(-c3cccnc3)n2n1	-3.6	-3.5	i	-0.5	-4.0	64.8*
COc1ccccc1NS(=O)(=O)c1cccc(C(=O)NNC(=O)c2ccc(NC(C)=O)cc2)c1	0.1	-0.1	i	nt	-1.6	nt
COc1cccc(NC(=S)NCc2ccc(F)cc2)c1	0.4	1.7	i	-0.6	4.0	4.8
CSC1=NCCN1C(=O)c1ccc2ccccc2c1	4.1	3.5	i	1.2	1.3	11.1
COc1ccc(-c2ccnc3nc(/N=C/N(C)C)nn23)cc1	nt	nt	nt	1.9	nt	57.2*
Cc1cnc(Sc2ncccc2[N+](=O)[O-])nc1	-0.8	0.6	i	-4.1	3.0	nt
COc1ccc(/C=C2/C(=O)N(c3ccccc3)N=C2C)cc1	5.3	2.3	i	0.5	-5.2	nt
O=C(Oc1ccc[nH]c1=O)c1cccc(Cl)c1	-0.8	1.1	i	-1.9	-1.6	100.2*
O=C1CC(/C=C/c2ccco2)=Nc2ccccc2N1	-7.8	-8.3	i	-3.5	16.6	33.7
COc1ccc(S(=O)(=O)NCc2cccnc2)cc1NC(=O)c1ccccc1C	-34.2	-26.1	+	nt	24.4	nt
Cc1ccc(/C=C2\Oc3cc(OCC(=O)NN)ccc3C2=O)o1	11.4	-25.3	i	nt	2.6	58.8*
O=S(=O)(Nc1nc(-c2ccco2)c(-c2ccco2)s1)c1ccc(F)cc1F	-9.0	-7.4	i	nt	39.4*	nt
